Data taken from ChEMBL document CHEMBL2331390, “Telomere shortening and cell senescence induced by perylene derivatives in A549 human lung cancer cells” (Bioorg Med Chem, 2013).
pIC50: −log10 of the molar value. The source made the active and inactive calls. The rule behind the calls is not given here.

What was measured:
[1] = tested on: A549; test: Cytotoxicity against human A549 cells assessed as colony formation at 0.8 uM incubated for 6 days followed by subculturing in compound-free medium measured after 14 days by crystal violet staining method relative to control; format: functional
Summary of the method: (§1)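 A549 cells from the long-term culture (0.4 or 0.8 μM, medium changed every 3 days, replated every 6 days) were collected on the stated day. 2×10^3 cells seeded per 10-cm dish, fed every 4-5 days. Colonies stained with crystal violet after 14 days and counted; expressed as % of control. Controls under 25 colonies excluded. Three independent experiments.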

[2] = tested on: A549; test: Cytotoxicity against human A549 cells assessed as colony formation at 0.4 uM incubated for 78 days followed by subculturing in compound-free medium measured after 14 days by crystal violet staining method relative to control; format: functional; summary of the method: as §1
[3] = tested on: A549; test: Binding affinity to human TERT promoter DNA sequence in human A549 cells assessed as telomere restriction fragment length at 0.8 uM after 30 days by TeloTAGGG-based chemiluminescence assay (reference value: 3.3 kb); format: cell-based
Summary of the method: (§2)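 Genomic DNA from A549 cells kept long-term with 0.4 or 0.8 μM compound (medium changed every 3 days, replated every 6 days). DNA isolated with DNAzol. 2 µg digested with RsaI/HinfI, run on 0.8% agarose, Southern-blotted, hybridized with DIG-labeled telomeric probe, anti-DIG alkaline phosphatase, chemiluminescence. Mean TRF = Σ(ODi)/Σ(ODi/Li).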

[4] = Binding affinity to TSG4 primer DNA (unknown origin) assessed as inhibition of telomerase-mediated extension of primer […] by fluorescence-based TRAP assay
Summary of the method: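 Cell-free TRAP. Compound preincubated with TSG4 primer in telomerase buffer (20 mM Tris-HCl pH 7.4, 1.5 mM MgCl2, 63 mM KCl, 1 mM EGTA, 200 µM dNTPs) at 37 °C for 2 h. Crude telomerase (50 ng) from telomerase-transfected HEK293T added, 30 °C for 30 min. Compound removed by phenol-chloroform, products ethanol-precipitated, PCR with FAM-tagged primer, 8% native PAGE, phosphoimaging. IC50 ± SD from three experiments.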

[5] = tested on: A549; test: Cytotoxicity against human A549 cells assessed as colony formation at 0.8 uM incubated for 78 days followed by subculturing in compound-free medium measured after 14 days by crystal violet staining method relative to control; format: functional; summary of the method: as §1
[6] = species on record: Homo sapiens; test: Binding affinity to human TERT1 5'-AAGGGGAGGGGCTGGGAGGGCCCGGA-3' DNA assessed as induction of intramoleculsr G-quadruplex formation after 10 hrs by PAGE analysis
Summary of the method: (§3)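 FAM-labeled G-rich strand (2 µM) and complementary C-rich strand (2 µM) with compound in 10 mM Tris-HCl pH 7.4, 100 mM KCl. Heated to 95 °C for 5 min, slowly cooled to 55 °C, held 10 h, then cooled to 4 °C. Duplex vs G-quadruplex resolved on 16% native PAGE with 50 mM KCl (4 °C, 350 V, 10 h) and fluorescence-imaged.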

[7] = tested on: A549; test: Binding affinity to human TERT promoter DNA sequence in human A549 cells assessed as telomere restriction fragment length at 0.4 uM after 6 days by TeloTAGGG-based chemiluminescence assay (reference value: 3.4 kb); format: cell-based; summary of the method: as §2
[8] = tested on: A549; test: Binding affinity to human TERT promoter DNA sequence in human A549 cells assessed as decrease in TERT mRNA expression at 6 uM after 24 hrs by semi-quantitative PCR analysis relative to control; format: cell-based; design: scale not given: the % may be the effect or the level left
Summary of the method: (§4)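 A549 cells (3.0×10^5) grown 24 h in RPMI 1640 + 10% FBS at 37 °C, 5% CO2, then exposed to compound for 24 h. Total RNA by Trizol, reverse transcribed, hTERT amplified with specific primers. Semi-quantitative and real-time SYBR Green PCR (45 cycles), standard-curve method, normalized to GAPDH. Three independent experiments.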

[9] = tested on: A549; test: Antiproliferative activity against human A549 cells assessed as decrease in population doubling at 0.8 uM after 78 days relative to control; format: functional; design: scale not given: the % may be the effect or the level left
Summary of the method: (§5)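 A549 cells (1.5×10^5) seeded in RPMI 1640 + 10% FBS with 0.4 or 0.8 μM perylene or medium only. Medium changed every 3 days. Every 6 days, at confluence, cells were trypsinized, counted by hemocytometer and replated at 1.5×10^5. Population doublings n = (log Pn − log P0)/log 2, cumulated against time. Three independent experiments.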

[10] = species on record: Homo sapiens; test: Binding affinity to human TERT2 5'-GGGGGCTGGGCCGGGGACCCGGGAGGGGTCGGGACGGGGCGGGG-3' DNA assessed as induction of intermolecular G-quadruplex formation at 8 to 32 uM after 10 hrs by PAGE analysis; summary of the method: as §3
[11] = tested on: A549; test: Binding affinity to human TERT promoter DNA sequence in human A549 cells assessed as telomere restriction fragment length at 0.4 uM after 78 days by TeloTAGGG-based chemiluminescence assay (reference value: 3.4 kb); format: cell-based; summary of the method: as §2
[12] = tested on: A549; test: Induction of senescence in human A549 cells assessed as increase in beta-galactosidase activity at 0.4 to 0.8 uM incubated for 78 days followed by subculturing on compound-free medium measured after 48 hrs by fluorescence microscopic analysis; format: functional, cell-based
Summary of the method: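 A549 cells from the long-term treatment replated and grown 48 h. Fixed in 2% formaldehyde/0.2% glutaraldehyde for 5 min at RT. Stained overnight with 1 mg/ml X-gal in pH 6 citrate/phosphate buffer with 5 mM ferro/ferricyanide, 150 mM NaCl, 2 mM MgCl2. Enlarged blue cells scored by microscopy.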

[13] = tested on: A549; test: Binding affinity to human TERT promoter DNA sequence in human A549 cells assessed as telomere restriction fragment length at 0.8 uM after 78 days by TeloTAGGG-based chemiluminescence assay (reference value: 3.4 kb); format: cell-based; summary of the method: as §2
[14] = tested on: A549; test: Cytotoxicity against human A549 cells assessed as colony formation at 0.8 uM incubated for 30 days followed by subculturing in compound-free medium measured after 14 days by crystal violet staining method relative to control; format: functional; summary of the method: as §1
[15] = tested on: A549; test: Antiproliferative activity against human A549 cells assessed as decrease in population doubling at 0.4 uM after 78 days; format: functional, cell-based; summary of the method: as §5
[16] = tested on: A549; test: Antiproliferative activity against human A549 cells assessed as decrease in cell viability at 0.8 uM after 78 days relative to control; format: functional, cell-based; summary of the method: as §5
[17] = tested on: A549; test: Cytotoxicity against human A549 cells assessed as colony formation at 0.4 uM incubated for 30 days followed by subculturing in compound-free medium measured after 14 days by crystal violet staining method relative to control; format: functional; summary of the method: as §1
[18] = tested on: A549; test: Binding affinity to human TERT promoter DNA sequence in human A549 cells assessed as telomere restriction fragment length at 0.8 uM after 6 days by TeloTAGGG-based chemiluminescence assay (reference value: 3.4 kb); format: cell-based; summary of the method: as §2
[19] = tested on: A549; test: Cytotoxicity against human A549 cells assessed as reduction in colony formation incubated for 30 days followed by subculturing in compound-free medium measured after 14 days by crystal violet staining method; format: functional, cell-based; summary of the method: as §1
[20] = tested on: A549; test: Binding affinity to human TERT promoter DNA sequence in human A549 cells assessed as telomere restriction fragment length at 0.4 uM after 30 days by TeloTAGGG-based chemiluminescence assay (reference value: 3.3 kb); format: cell-based; summary of the method: as §2
[21] = species on record: Homo sapiens; test: Binding affinity to human telomeric 5'-AGATAGTTAGGGTTAGGGTTAGGGTTAGGGTT-3' DNA assessed as induction of intramoleculsr G-quadruplex formation after 10 hrs by PAGE analysis; summary of the method: as §3
[22] = tested on: A549; test: Cytotoxicity against human A549 cells assessed as colony formation at 0.4 uM incubated for 6 days followed by subculturing in compound-free medium measured after 14 days by crystal violet staining method relative to control; format: functional; summary of the method: as §1
[23] = tested on: A549; test: Binding affinity to human TERT promoter DNA sequence in human A549 cells assessed as decrease in TERT mRNA expression after 24 hrs by semi-quantitative PCR analysis; format: cell-based; summary of the method: as §4
[24] = tested on: A549; test: Binding affinity to human TERT promoter DNA sequence in human A549 cells assessed as inhibition of telomerase-mediated MTS primer extension after 24 hrs by fluorescence-based TRAP assay; format: cell-based
Summary of the method: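 A549 cells exposed to compound for 24 h, lysed in CHAPS buffer, protein measured by Bradford. 6 µg lysate protein used as telomerase source in fluorescent TRAP with MTS primer (no G-quadruplex motif), with no phenol-chloroform step. FAM-primer PCR, native PAGE, fluorescence quantified. Mean ± SD of three experiments.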

In the case of O=C1c2ccc3c4ccc5c6c(ccc(c7ccc(c2c37)C(=O)N1CCN1CCCCC1)c64)C(=O)N(CCN1CCCCC1)C5=O, the Activity [1] was 93%, the Activity [2] was 78% and the Activity [3] was 3.1 kilobase. The pIC50 [4] was 5.85, the inhibition [4] was “Dose-dependent effect” and the Activity [5] was 66%. The Activity [6] was “Dose-dependent effect”, the Activity [7] was 3.6 kilobase and the Activity [8] was 68%. The Activity [9] was 20%, the Activity [10] was “Active” and the Activity [11] was 3 kilobase. The Activity [12] was “inactive”, the Activity [13] was 2.7 kilobase and the Activity [14] was 89%. The Activity [15] was “inactive”, the Activity [16] was “inactive” and the Activity [17] was 96%. For the same molecule, the Activity [18] was 3.5 kilobase, the Activity [19] was “Dose-dependent effect” and the Activity [20] was 3.3 kilobase. The Activity [21] was “Dose-dependent effect”, the Activity [22] was 95% and the Activity [23] was “Dose-dependent effect”. For the same molecule, the Activity [24] was “Dose-dependent effect”.
